Data on 8 compounds can be found in ChEMBL document CHEMBL2380301, “Chemotherapy of leishmaniasis. Part XII: design, synthesis and bioevaluation of novel triazole integrated phenyl heteroterpenoids as antileishmanial agents” (Bioorg Med Chem Lett, 2013).

Data set [1] in a line: Cytotoxicity against african green monkey Vero cells after 72 hrs by MTT assay. The class given is cell-based. The note with it: chlorocebus sabaeus. The essentials: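 Vero monkey kidney […] were exposed to compounds for 72 h, and viable cells were detected with MTT by a modified Mosmann method. CC50 is the mean of two independent experiments.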
(Tetrazolium dyes change colour on reduction, which living cells bring about.)

A short description of data set [2]: Selectivity index, ratio of CC50 for african green monkey Vero cells to IC50 for amastigotes of Leishmania donovani. The class given is functional. Put shortly: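 Ratio of CC50 on Vero cells (72 h MTT) to IC50 on intramacrophage L. donovani amastigotes in luciferase-expressing J-774A.1 infections (72 h). Both values are means of two independent experiments.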

The test system of data set [3] is Leishmania donovani. In words: Antileishmanial activity against amastigotes of Leishmania donovani assessed as inhibition of parasite growth at 40 uM after 72 hrs by luciferase reporter assay. Format: functional. The essentials:
(§1)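 J-774A.1 murine macrophages (4 × 10³/well) were seeded and grown 24 h, then infected with luciferase-transfected L. donovani promastigotes (4 × 10⁴/well) that transformed intracellularly into amastigotes. Compounds at […] were added for 72 h. After supernatant removal, cells were taken up in PBS with Steady-Glo and luminescence read. Inhibition was calculated against untreated controls. IC50 is the mean of two independent experiments.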
(In general: A reporter such as luciferase makes a cellular process visible.)

The test system of data set [4] is Leishmania donovani. In words: Antileishmanial activity against amastigotes of Leishmania donovani assessed as inhibition of parasite growth after 72 hrs by luciferase reporter assay. Format: functional, organism-based. The essentials: as §1
Data set [5] deals with Leishmania donovani. Kind of data set: Antileishmanial activity against Leishmania donovani infected in golden hamster assessed as inhibition of parasite multiplication at 50 mg/kg, ip qd for 5 days measured on day 7. The class given is functional. The note with it: route intraperitoneal. Put shortly: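 Inbred golden hamsters of either sex, 40–45 g, infected intracardiacally with 1 × 10⁷ L. donovani amastigotes per animal. Dosing was 50 mg/kg ip for 5 days. Biopsies were taken on day 7 after the last dose and amastigotes counted by Giemsa staining. Counts were compared between treated and untreated animals and with the initial count in treated animals, and expressed as per cent inhibition.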

As to `CC1=C(/C=C/C(=O)/C=C/c2ccc(-n3cncn3)cc2)C(C)(C)CCC1`, the CC50 – broadly, the concentration at which the toxic effect on the cells reaches its halfway point – at 72 h in data set [1] was determined as 72.4 µM. For the same compound, in data set [2], the “Ratio CC50/IC50” value is 5. Also, the inhibition (usually the change of the read-out against control, counted positive when it falls) at 40 µM in the data set on Leishmania donovani [3] stood at 100%. For the same compound, in the data set on Leishmania donovani [4], the IC50 (as a rule, the concentration needed to halve the response being measured) was 15.3 µM.

In data set [1], `CC1=C(/C=C/C2=NN(c3ccccc3)C(c3ccc(-n4cncn4)cc3)C2)C(C)(C)CCC1` (centres undefined) showed a CC50 at 72 h of 112 µM. Also, in data set [2], the “Ratio CC50/IC50” value was 18. Further, the inhibition at 40 µM in the data set on Leishmania donovani [3] amounted to 100%. In addition, in the data set on Leishmania donovani [4], the IC50 came to 6.4 µM. Besides, the inhibition in vivo (as a rule, the drop in the measured response relative to a control, in per cent) at 50 mg/kg in the data set on Leishmania donovani [5] came to 79%.

With `CC1=C(/C=C/C2=NN(c3ccc(F)cc3)C(c3ccc(-n4cncn4)cc3)C2)C(C)(C)CCC1` (centres undefined), the midpoint of cytotoxicity in data set [1], the CC50 at 72 h, lay at 58.6 µM. The “Ratio CC50/IC50” value in data set [2] amounted to 5. In addition, in the data set on Leishmania donovani [3], the inhibition at 40 µM is 98.7%. For the same compound, the IC50 with Leishmania donovani [4] was 12.4 µM.

`CC1=CCCC(C)(C)C1/C=C/C(=O)/C=C/c1ccc(-n2cncn2)cc1` (centres undefined) yielded a CC50 at 72 h in data set [1] of 38.5 µM. In addition, in data set [2], the “Ratio CC50/IC50” value came out at 3. Moreover, the inhibition at 40 µM in the data set on Leishmania donovani [3] came to 98.2%. Also, in the data set with Leishmania donovani [4], the IC50 came out at 11.6 µM.

`CC1=CCCC(C)(C)C1/C=C/C1=NN(c2ccccc2)C(c2ccc(-n3cncn3)cc2)C1` (centres undefined): in data set [1], the CC50 at 72 h was 296 µM. For the same compound, in data set [2], the “Ratio CC50/IC50” value worked out at 32. Moreover, the inhibition at 40 µM in the data set with Leishmania donovani [3] is 98%. Also, in the data set with Leishmania donovani [4], the half-inhibitory concentration (IC50) was 9.2 µM. Also, the inhibition in vivo at 50 mg/kg in the data set on Leishmania donovani [5] is 58%.

The compound `CC1=CCCC(C)(C)C1/C=C/C1=NN(c2ccc(F)cc2)C(c2ccc(-n3cncn3)cc2)C1` (centres undefined) gave a CC50 at 72 h in data set [1] of 72.2 µM. Moreover, the “Ratio CC50/IC50” value in data set [2] is 4. Moreover, in the data set on Leishmania donovani [3], the inhibition at 40 µM was determined as 90.5%. For the same compound, the IC50 with Leishmania donovani [4] was 16.9 µM.

The compound `Clc1ccc(COC(Cn2ccnc2)c2ccc(Cl)cc2Cl)c(Cl)c1` (centres undefined) [MICONAZOLE] returned a CC50 at 72 h in data set [1] of 37.4 µM. The “Ratio CC50/IC50” value in data set [2] is given as 7. In addition, the inhibition at 40 µM in the data set on Leishmania donovani [3] was determined as 100%. For the same compound, the IC50 in the data set with Leishmania donovani [4] amounted to 5.4 µM.

In data set [1], `CCCCCCCCCCCCCCCCOP(=O)([O-])OCC[N+](C)(C)C` [MILTEFOSINE] came in with a CC50 at 72 h of 54.7 µM. Besides, in data set [2], the “Ratio CC50/IC50” value is listed as 6. In addition, the inhibition at 40 µM in the data set with Leishmania donovani [3] was found to be 100%. Besides, in the data set with Leishmania donovani [4], the 50% inhibitory concentration (IC50) turned out to be 8.6 µM.
